The values that follow come from ChEMBL document CHEMBL5338772, “Stereochemical Control of Splice Modulation in FD-895 Analogues” (J Med Chem, 2023).

Data set [1] in a line: Cytotoxicity against human HCT-116 cells assessed as cell growth inhibition incubated for 72 hrs by MTS assay. Type of data set: toxicity, cell-based. In short, it runs like this:
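HCT-116 cells (ATCC; split every other day, no more than five generations, mycoplasma-tested) plated at 5 × 10³ cells/well in supplemented McCoy's 5a and grown 24 h at 37 °C, 5% CO₂. Compound added from DMSO (0.5% DMSO final) for 72 h. Cells washed with PBS, MTS reagent added for 2 h at 37 °C, A490 read against A690. GI₅₀ fitted from dose curves of 3 biological replicates.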
Background: Tetrazolium dyes change colour on reduction, which living cells bring about.

Data set [2] has as its system HCT-116. Put plainly: Cytotoxicity against human HCT-116 cells assessed as reduction in cell viability at 5.6 uM incubated for 4 hrs by MTS assay. The data set is classed as toxicity, cell-based. The settings on record: hct-116, 4 h.
Data set [3] concerns HCT-116. Kind of data set: Cytotoxicity against human HCT-116 cells assessed as reduction in cell viability at 500 nM incubated for 24 hrs by MTS assay. Type of data set: toxicity, cell-based. The settings on record: hct-116, 24 h, 0.5 µM. In short, it runs like this:
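HCT-116 cells plated at 5 × 10³ cells/well in supplemented McCoy's 5a and grown 24 h at 37 °C, 5% CO₂. Compound given at 500 nM, the top dose of the 24 h splicing series, in 0.5% DMSO for 24 h. Cells washed with PBS, MTS reagent added for 2 h at 37 °C, A490 read against A690.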

Data set [4] deals with SF3A3 pre-mRNA. Kind of data set: Modulation of splicing in SF3A3 pre-mRNA in human HCT-116 cells assessed as intron 5 retention level at 5.6 uM incubated for 4 hrs by qRT-PCR analysis. Type of data set: functional, cell-based. Particulars: filed as modulator.
In data set [5] the test system is SF3B1 pre-mRNA. Put plainly: Modulation of splicing in SF3B1 pre-mRNA in human HCT-116 cells assessed as intron 13 retention level at 5.6 uM incubated for 4 hrs by qRT-PCR analysis. The data set is classed as functional, cell-based. The settings on record: filed as modulator. In short, it runs like this: (§1)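 HCT-116 cells in supplemented McCoy's 5a, compound added from DMSO stock to a final 0.5% DMSO, 4 h at a single standardized concentration per analogue. Total RNA isolated and DNase-treated (1 µg). qPCR used 2.5 µM each primer on 5 ng cDNA, 40 cycles. Intron retention was computed by the 2^-CT method relative to GAPDH and expressed versus untreated cells set to 1.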
Background: Real-time PCR tracks product formation cycle by cycle.

The subject of data set [6] is DNAJB1 pre-mRNA. Put plainly: Modulation of splicing in DNAJB1 pre-mRNA in human HCT-116 cells assessed as intron 2 retention level at 5.6 uM incubated for 4 hrs by qRT-PCR analysis. Type of data set: functional, cell-based. Particulars: filed as modulator.
Data set [7] has as its system SF3A1 pre-mRNA. Put plainly: Modulation of splicing in SF3A1 pre-mRNA in human HCT-116 cells assessed as intron 6 retention level at 5.6 uM incubated for 4 hrs by qRT-PCR analysis. The data set is classed as functional, cell-based. The settings on record: filed as modulator.
Data set [8] has as its system SF3B2 pre-mRNA. Put plainly: Modulation of splicing in SF3B2 pre-mRNA in human HCT-116 cells assessed as intron 10 retention level at 5.6 uM incubated for 4 hrs by qRT-PCR analysis. Type of data set: functional, cell-based. The settings on record: filed as modulator. In short, it runs like this: as §1
Data set [9] has as its system AURKA pre-mRNA. Kind of data set: Modulation of splicing in AURKA pre-mRNA in human HCT-116 cells assessed as effect on exon 4 skipping at 5.6 uM incubated for 4 hrs by qRT-PCR analysis. The data set is classed as functional, cell-based. The settings on record: filed as modulator.

Activity calls are given as the source filed them. The rule behind the calls is not given here.

By GI50 is commonly meant the concentration giving 50% growth inhibition.

For `CC[C@@H](OC)[C@H](C)[C@H]1O[C@@H]1[C@@H](O)[C@H](C)/C=C/C=C(\C)[C@H]1OC(=O)C[C@H](O)CC[C@@](C)(O)[C@@H](OC(C)=O)/C=C/[C@@H]1C`, the GI50 at 72 h in data set [1] is 285 nM. The Activity entry in data set [2] is “Non-Toxic”; in [3] it was “Non-Toxic”; in [4], less than 3; in [5], less than 3; in [6], greater than 3; in data set [7], greater than 3. Further, in data set [8], the Activity is greater than 3. Besides, the outcome in [9] was Active.
